Data on 19 compounds can be found in ChEMBL document CHEMBL1138786, “Synthesis of benzodithiol-2-yl-substituted nucleoside derivatives as lead compounds having anti-bovine viral diarrhea virus activity” (J Med Chem, 2004).

pEC50: −log10 of the molar value. Several values for one entry are separate records, joined by “and”; a condition that tells them apart may be missing. Identical values can stand only once.

Data set [1] can be described thus: Cytotoxicity in MDBK (Madin-darby bovine kidney) cells. The format is cell-based, Bos taurus. Conditions: cattle. In short, it runs like this: (§1)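 Cell viability assay: MDBK cells at 2 × 10^4 per well, cultured with graded compound concentrations at 37 °C for 3 days. Viable cells measured colorimetrically with a water-soluble tetrazolium dye.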
The species named for data set [2] is Bos taurus. Kind of data set: Anti BVDV activity relative to ribavirin. It counts as functional.
Data set [3] can be described thus: Anti BVDV activity in MDBK (Madin-darby bovine kidney) cells. It counts as functional, Bos taurus. In outline: (§2)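 MDBK cells in DMEM with 10% heat-inactivated horse serum, penicillin and streptomycin, seeded at 5 × 10^5 cells/ml and incubated overnight at 37 °C. Infected with about 100 focus forming units of BVDV (nose strain) in the presence of graded compound concentrations for 24 h. Monolayers washed with PBS, overlaid with medium containing bactoagar, incubated a further 24 h. Viral foci counted microscopically.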

Data set [4] is described as follows: Ratio of cytotoxicity to anti BVDV activity of the compound. On the set-up: species or system Bos taurus. Conditions: cattle; for selectivity ratio: read-out: CC50/EC50.
Data set [5] can be described thus: Cytotoxicity in MDBK (Madin-darby bovine kidney) cells (Ribavirin EC50 0.61 and CC50 90.2). The following applies: cattle. The format is cell-based, Bos taurus. In short, it runs like this: as §1
The species named for data set [6] is Bos taurus. Kind of data set: Anti BVDV activity relative to ribavirin (Ribavirin EC50 0.61 and CC50 90.2). It counts as functional.
Data set [7] is described as follows: Anti BVDV activity in MDBK (Madin-darby bovine kidney) cells (Ribavirin EC50 0.61 and CC50 90.2). It counts as functional, Bos taurus. In short, it runs like this:
as §2

Data set [8] in a line: Anti-bovine viral diarrhoea virus activity relative to ribavirin. It counts as functional, Bos taurus.
The nature of data set [9]: Cytotoxicity in MDBK (Madin-darby bovine kidney) cells (Ribavirin EC50 1.2 and CC50 >100). Conditions: cattle. It counts as cell-based, Bos taurus. In outline:
as §1

The nature of data set [10]: Anti BVDV activity in MDBK (Madin-darby bovine kidney) cells (Ribavirin EC50 1.2 and CC50 >100). The format is functional, Bos taurus. In outline:
as §2

Data set [11] is filed under the species Bos taurus. Kind of data set: Anti BVDV activity relative to ribavirin (EC50 1.2 and CC50 >100). It counts as functional.

In general, CC50 refers to the concentration that lowers cell viability or growth by half. A high value points to lower toxicity to the cells. As a reminder, the pEC50 is the negative decadic logarithm of the EC50, by convention in mol/L. Higher therefore signals a small EC50. Regarding `O=c1ccn([C@@H]2O[C@H](CO)C(OC3Sc4ccccc4S3)[C@@H]2OC2Sc3ccccc3S2)c(=O)[nH]1` (stereo partly drawn), half-maximal cytotoxicity in [1] (CC50) was put at 48 µM. The compound also yielded an EC50rel in the data set listed under Bos taurus [2] of less than 71.7. For the same compound, the pEC50 in data set [3] was greater than 4.32.

Regarding `Nc1ncnc2c1ncn2[C@@H]1O[C@H](CO)C(O)[C@@H]1OC1Sc2ccccc2S1` (stereo partly drawn), in [1], the cytotoxic concentration (CC50) was determined as 74.3 µM. In the data set listed under Bos taurus [2], this compound gave an EC50rel of 58.5. For the same compound, the selectivity ratio in data set [4] is 1.89. Also, the negative-log EC50 (pEC50) in [3] was 4.41.

In the case of `COC(=O)Nc1ccn([C@@H]2O[C@H](CO)C(O)[C@@H]2OC2Sc3ccccc3S2)c(=O)n1` (stereo partly drawn), the half-maximal cytotoxic concentration (CC50) in data set [5] is 60.1 µM. Further, in the data set listed under Bos taurus [6], the EC50rel came out at 82.5. Also, the negative logarithm of the EC50 (pEC50) in [7] was 4.30. Also, the selectivity ratio in [4] was determined as 1.19.

As for `Nc1nc(O)c2ncn([C@H]3C[C@H](OC4Sc5ccccc5S4)[C@@H](CO)O3)c2n1`, the cytotoxic concentration (CC50) in data set [1] is greater than 100 µM. This compound had an EC50rel in the data set listed under Bos taurus [2] of 52.9. The selectivity ratio in data set [4] is greater than 1.3. The compound further showed a pEC50 in [3] of 4.10.

Turning to `Nc1ncnc2c1ncn2[C@H]1C[C@H](OC2Sc3ccccc3S2)[C@@H](CO)O1`, the midpoint of cytotoxicity in [1], the CC50, lay at 68.4 µM. In addition, the EC50rel in the data set filed under Bos taurus [2] is 42.5. Further, the selectivity ratio in data set [4] came out at 1.1. In data set [3], this compound gave a negative logarithm of the EC50 (pEC50) of 4.20.

`CSc1ccccc1SCO[C@H]1C[C@H](n2cnc3c(N)ncnc32)O[C@@H]1CO`: in data set [1], the cytotoxic concentration (CC50) is greater than 100 µM. Also, the pEC50 in data set [3] was less than 4.00.

Compound `O=c1ccn([C@@H]2O[C@H](CO)C(O)[C@@H]2OC2Sc3ccccc3S2)c(=O)[nH]1` (stereo partly drawn) displayed a cytotoxic concentration (CC50) in data set [1] of 67.3 µM. In the data set filed under Bos taurus [2], this compound registered an EC50rel of 84.6. Further, the selectivity ratio in data set [4] amounted to 1.19. Moreover, the negative logarithm of the EC50 (pEC50) in data set [3] was 4.25.

Consider `NC(=O)c1ncn([C@@H]2O[C@H](CO)[C@@H](O)[C@H]2O)n1` [RIBAVIRIN], for which the half-maximal cytotoxic concentration (CC50) in data set [1] was greater than 100 µM. Moreover, the EC50rel (in the data set listed under Bos taurus [2]; in [8]) was 1 throughout. The CC50/EC50 in data set [4] was < 150 and > 67. The pEC50 in data set [3] was 5.82 and 6.17.

With `COC1Sc2ccccc2S1`, in data set [1], the CC50 was greater than 100 µM. In data set [3], this compound had a pEC50 of less than 4.00.

As to `O=c1ccn([C@@H]2O[C@H](CO)C(OC3Sc4ccccc4S3)[C@@H]2O)c(=O)[nH]1` (stereo partly drawn), the 50% cytotoxic concentration (CC50) in data set [1] was 73.9 µM. This compound displayed an EC50rel in the data set listed under Bos taurus [2] of 75.5. The selectivity ratio in data set [4] was determined as 1.46. The compound also had a negative logarithm of the EC50 (pEC50) in [3] of 4.30.

In turn, `CSc1ccccc1SCO[C@H]1C[C@H](n2cc(C)c(=O)[nH]c2=O)O[C@@H]1CO` returned a cytotoxic concentration (CC50) in [1] greater than 100 µM. For the same compound, in the data set listed under Bos taurus [2], the EC50rel was 59.7. In addition, the selectivity ratio in data set [4] is greater than 1.1. In addition, the negative logarithm of the EC50 (pEC50) in data set [3] was 4.05.

For `CSc1ccccc1SCO[C@H]1C[C@H](n2ccc(N)nc2=O)O[C@@H]1CO`, in data set [1], the cytotoxic concentration (CC50) is greater than 100 µM. This compound also showed a negative-log EC50 (pEC50) in data set [3] of less than 4.00.

For the compound `Nc1nc(O)c2ncn([C@@H]3O[C@H](CO)C(O)[C@@H]3OC3Sc4ccccc4S3)c2n1` (stereo partly drawn), the CC50 in [1] amounted to 73.2 µM. In addition, in the data set filed under Bos taurus [2], the EC50rel is 21.5. In addition, the selectivity ratio in [4] amounted to 5.09. The compound also had a pEC50 in data set [3] of 4.84.

Take `Cc1cn([C@H]2C[C@H](OC3Sc4ccccc4S3)[C@@H](CO)O2)c(=O)[nH]c1=O`: the CC50 in data set [1] worked out at 72.4 µM. The compound further registered an EC50rel in data set [8] of 31.2. For the same compound, in [4], the selectivity ratio was 1.5. In data set [3], this compound had a negative-log EC50 (pEC50) of 4.33.

`Cc1cn([C@H]2C[C@H](OC3Sc4ccccc4S3)[C@@H](C)O2)c(=O)[nH]c1=O`: the half-maximal cytotoxic concentration (CC50) in [1] worked out at 81.3 µM. The EC50rel in the data set listed under Bos taurus [2] stood at 57.8. Besides, in [4], the selectivity ratio came out at 0.93. Moreover, the pEC50 in [3] is 4.06.

`CSc1ccccc1SCO[C@H]1C[C@H](n2cnc3c(O)nc(N)nc32)O[C@@H]1CO` registered a 50% cytotoxic concentration (CC50) in [1] greater than 100 µM. In addition, the pEC50 in data set [3] is less than 4.00.

The compound `Nc1ccn([C@H]2C[C@H](OC3Sc4ccccc4S3)[C@@H](CO)O2)c(=O)n1` displayed a CC50 in data set [1] of 69.7 µM. The compound also displayed an EC50rel in the data set listed under Bos taurus [2] of 46.1. For the same compound, the selectivity ratio in data set [4] was determined as 1. In addition, the pEC50 in data set [3] is 4.16.

In the case of `OC[C@H]1O[C@@H](n2cnc3c(O)ncnc32)[C@@H](OC2Sc3ccccc3S2)C1O` (stereo partly drawn), in [9], the CC50 stood at 59.2 µM. The compound further gave a negative-log EC50 (pEC50) in [10] of 4.74. Further, the EC50rel in the data set filed under Bos taurus [11] is 15.3. Moreover, the selectivity ratio in data set [4] came out at 3.21.

Regarding `Nc1ccn([C@@H]2O[C@H](CO)C(O)[C@@H]2OC2Sc3ccccc3S2)c(=O)n1` (stereo partly drawn), the CC50 in data set [1] amounted to 70.4 µM. In addition, in the data set listed under Bos taurus [2], the EC50rel was 42.5. Besides, the selectivity ratio in [4] came out at 2.47. The pEC50 in data set [3] is 4.55.
